# This is a sample that favours compounds with a hit; in the whole collection about 2.7% have one here.
# AF4-AF9 inh – inhibitors of human MLL-AF4/AF9 interaction; P42568; AlphaScreen, biotin-AF4 peptide binding to FLAG-AF9; inhibition, % at 10 µM; hit rate 0.47% among 350,000;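 active = every replicate reaching a set inhibition limit, whatever the replicate mean, cut at about 25% in these data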;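 also: 0% = plate neutral control median and 100% = total signal loss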
# SIRT5 block – blocks human SIRT5 desuccinylation of peptide; Purified SirT5, succinyl-peptide AMC, trypsin-coupled fluorescence; inhibition, % at 15 µM; hit rate 1.1% among 330,000; in the data active = inhibition above about 15%
# Target sequence (Q9NXA8 whole entry, looked up): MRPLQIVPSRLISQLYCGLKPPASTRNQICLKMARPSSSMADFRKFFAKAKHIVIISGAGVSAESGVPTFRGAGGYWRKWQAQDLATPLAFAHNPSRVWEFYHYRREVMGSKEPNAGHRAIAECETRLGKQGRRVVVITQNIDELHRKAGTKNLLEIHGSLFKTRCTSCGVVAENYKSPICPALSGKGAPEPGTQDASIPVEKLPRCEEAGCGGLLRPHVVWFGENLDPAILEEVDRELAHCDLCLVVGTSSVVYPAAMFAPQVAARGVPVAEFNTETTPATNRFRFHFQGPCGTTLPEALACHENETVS
# S100A4 inh HTS – inhibitors of human S100A4 binding to myosin IIA peptide. AID 652163. S100A4/TAMRA-MyoIIA peptide fluorescence polarization. P26447. hit rate 0.14% among 360,000. inhibition, % at 10.7 µM;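 active = mean inhibition of at least 70% across replicates, with every replicate also reaching that level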
# Target sequence (P26447 whole entry, looked up): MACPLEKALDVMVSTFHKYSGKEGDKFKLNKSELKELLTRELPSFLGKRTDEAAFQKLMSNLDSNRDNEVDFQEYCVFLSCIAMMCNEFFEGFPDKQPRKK
#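 Compound dosing: one dose per compound; test system: human S100A4 monomer with TAMRA-labelled myosin IIA peptide; probe or stimulus: TAMRA-labelled myosin IIA heavy-chain peptide probe, 5 nM; medium: HEPES buffer with Ca2+, pH 7.2; schedule: 5 min incubation before reading; benchmarks: neutral control DMSO, positive control TFP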
# DENV2 CPE rescue – protects cells from dengue virus 2 cytopathic effect | DENV2-infected cells, cytopathic effect rescue, plate reader | CPE inhibition, % at 9.99 µM | hit rate 1.7% among 350,000; in the data active = CPE inhibition above about 20%, passing the limit was not always enough; tested in BHK-21 cells;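 also: 0% = median of neutral control wells and 100% = median of positive control wells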
# CaV13 ICDI inh – Primary screen for inhibitors of IQ motif and Ca2+-dependent inactivation inhibitor domain binding in CACNA1D, Förster resonance energy transfer in living cells, …; HEK cells, CFP/YFP FRET ICDI-IQ, plate reader, 10 min; percent FRET-ratio fall versus neutral wells; inhibition, % at 12.3 µM; hit rate 0.098% among 340,000;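 active = mean replicate inhibition of at least 30% and at least 1% of replicates passing that level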;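 also: 0% = median of the neutral control wells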
# Active calls of the source: *; ? = inconclusive; nt = no result shown; + = active, no number.
SMILES,AF4-AF9 inh,SIRT5 block,S100A4 inh HTS,DENV2 CPE rescue,CaV13 ICDI inh
COc1ccc(S(=O)(=O)N(C)C[C@H]2OCCCC[C@H](C)Oc3ccc(NS(=O)(=O)c4ccc(Cl)cc4)cc3C(=O)N([C@@H](C)CO)C[C@@H]2C)cc1,0,nt,1,15,nt
O=C(NCC1CCCCC1)[C@@H]1[C@@H](CO)[C@@H]2Cn3c(cccc3=O)[C@H]1N2CCc1ccccc1,1,3,-6,110*,nt
CO[C@H]1CN(C)C(=O)c2ccc(NC(=O)CC(F)(F)F)cc2OC[C@@H](C)N(C(=O)c2ccccc2F)C[C@H]1C,-13,nt,-25,62*,nt
CC(C)NC(=O)N(C)C[C@@H]1Oc2c(NC(=O)Nc3ccc(F)cc3)cccc2C(=O)N([C@H](C)CO)C[C@@H]1C,-1,8,-4,9,nt
O=C(O)c1cccc(S(=O)(=O)Nc2ccccc2Cc2ccccc2)c1,44*,-2,-2,4,-3
CN(C)CC#Cc1ccc([C@H]2[C@H](CO)N3C(=O)CN(C(=O)c4cccc(F)c4)C[C@@H]23)cc1,-2,9,8,-1,nt
Cc1noc(C)c1NC(=O)N(C)C[C@H]1Oc2ncc(C#CC(C)C)cc2C(=O)N([C@@H](C)CO)C[C@H]1C,-5,0,-6,53*,nt
CO[C@H]1CN(C)C(=O)c2cc(NC(C)=O)ccc2OC[C@@H](C)N(Cc2cccc(F)c2)C[C@H]1C,nt,0,-3,-5,nt
C[C@@H]1CN([C@H](C)CO)C(=O)c2cc(NC(=O)Nc3ccc(F)cc3)ccc2O[C@@H]1CN(C)C(=O)Nc1ccccc1,-1,4,0,-1,nt
C[C@@H]1CCCCO[C@@H](CN(C)Cc2ccc(Cl)c(Cl)c2)[C@H](C)CN([C@@H](C)CO)C(=O)c2cc(NS(=O)(=O)c3ccccc3)ccc2O1,4,2,-1,9,nt
CN(C)S(=O)(=O)N1C(=O)c2ccccc2C1=O,-3,-6,1,3,-2
Cc1ccc(-n2nc(C)c3c(C)c(CCC(=O)Nc4ccc(CN5CCCC5)cc4)c(C)nc32)cc1,27*,3,-5,2,11
C[C@@H]1CN([C@H](C)CO)C(=O)c2cc(NC(=O)C3CC3)ccc2O[C@@H]1CN(C)Cc1ccc2c(c1)OCO2,nt,17*,14,7,nt
Cc1ccc(S(=O)(=O)N(C)C[C@H]2OCCCC[C@H](C)Oc3ccc(NS(=O)(=O)c4ccc(Cl)cc4)cc3C(=O)N([C@@H](C)CO)C[C@@H]2C)cc1,-1,24*,-11,-2,nt
Cc1cccc(CN2CCN(C(=O)c3cccc4ccccc34)CC2)c1,2,-8,2,43*,-4
CCOC(=O)C1CCN(C(=O)Cn2cc(C(=O)OC)c3ccccc32)CC1,-2,18*,0,20,1
C/C=C/c1ccc([C@H]2[C@@H](CO)N(C(=O)CC)[C@@H]2CN(C)C(=O)NC(C)C)cc1,-7,18*,0,?,nt
COc1ccc(S(=O)(=O)Nc2ccc3c(c2)C(=O)N([C@@H](C)CO)C[C@@H](C)[C@@H](CN(C)C(=O)Nc2ccc(F)cc2)OCCCC[C@@H](C)O3)cc1,-1,18*,-6,-6,nt
Cc1nnc(SCC(=O)Nc2c(Cl)cccc2Cl)[nH]c1=O,-13,-1,5,-6,-6
Cc1noc(C)c1S(=O)(=O)Nc1cccc2c1O[C@H](CN(C)C(=O)NC(C)C)[C@H](C)CN([C@@H](C)CO)C2=O,-4,3,-5,88*,nt
Cc1ccc(S(=O)(=O)N(C)C[C@H]2OCCCC[C@@H](C)Oc3ccc(NS(=O)(=O)c4ccccc4)cc3C(=O)N([C@@H](C)CO)C[C@H]2C)cc1,2,22*,-4,-6,nt
C[C@H](CO)N1C[C@H](C)[C@H](CN(C)C(=O)C2CCC2)Oc2ncc(C3=CCCC3)cc2C1=O,-3,1,-1,30*,nt
COc1cccc(S(=O)(=O)Nc2ccc3c(c2)C(=O)N(C)[C@H]2CC[C@@H](CC(=O)NCC4CCCCC4)O[C@@H]2CO3)c1,0,0,7,0,nt
CCOC(=O)N1CCN(C(=O)CCS(=O)(=O)c2cc3c(cc2Cl)NC(=O)CO3)CC1,3,nt,-1,24*,-2
CO[C@H]1C=CO[C@@]2(C)Oc3c(C)c(O)c4c(O)c(c(C=NN5CCN(C)CC5)c(O)c4c3C2=O)NC(=O)C(C)=CC=C[C@H](C)[C@H](O)[C@@H](C)[C@@H](O)[C@@H](C)[C@H](OC(C)=O)[C@@H]1C,7,4,-5,-3,-6
SMILES,AF4-AF9 inh,SIRT5 block,S100A4 inh HTS,DENV2 CPE rescue,CaV13 ICDI inh
CO[C@H]1CN(C)C(=O)c2ccc(NC(=O)c3cccc(F)c3)cc2OC[C@@H](C)N(C)C[C@H]1C,1,-8,16,-2,nt
C/C=C/c1ccc([C@@H]2[C@@H](CN(C)C(=O)C3CC3)N(C(=O)CC)[C@H]2CO)cc1,nt,nt,nt,7,nt
CCOC(=O)C1CCN(C(=O)C2CCC(=O)N(Cc3cccc(C(F)(F)F)c3)C2)CC1 (configuration not stated),-1,-6,3,-2,-7
O=C(O)c1cn(Cc2ccccc2)c2ccccc2c1=O,nt,nt,nt,nt,-7
O=C(CN1CCN(c2nc(-c3ccccc3)cs2)CC1)NNC(=O)c1ccc(Br)cc1,nt,nt,nt,nt,-10
O=C(Nc1ccnn1C1CCN(C2CCC2)CC1)c1ccccc1Cl,0,1,-3,-2,-10
O=C(O)c1cccc(NC2=C(Cl)C(=O)c3ccccc3C2=O)c1,-3,112*,1,10,-19
C[C@H]1CN([C@@H](C)CO)S(=O)(=O)c2ccc(C#CC3CCCC3)cc2O[C@@H]1CN(C)C(=O)Nc1cc(F)ccc1F,3,20*,-43,17,nt
C[C@@H]1CN([C@@H](C)CO)C(=O)c2cc(NC(=O)Cc3ccccc3)ccc2O[C@@H]1CN(C)C(=O)Nc1ccc(C(F)(F)F)cc1,3,-1,-35,-2,nt
CCCC#Cc1cnc2c(c1)C(=O)N([C@H](C)CO)C[C@@H](C)[C@H](CN(C)Cc1ccncc1)O2,-7,-1,3,-2,nt
Cc1ccc(NC(=S)Nc2cccc3cnccc23)cc1C,3,-3,-4,-6,1
Cc1ccccc1S(=O)(=O)N1CC[C@@H]2[C@H](CO)Nc3ccc(-c4ccc(C#N)cc4)cc3[C@@H]21,-7,4,-6,25*,nt
Cc1ccc(N=C2NC(=O)/C(=C\c3ccsc3)S2)c(C)c1,8,5,-3,96*,-6
C[C@@H]1CN([C@H](C)CO)C(=O)Cc2cc(NC(=O)Nc3ccccc3)ccc2O[C@@H]1CN(C)C(=O)NC1CCCCC1,-1,-6,7,35*,nt
C[C@H](O)C#Cc1cnc2c(c1)C(=O)N([C@@H](C)CO)C[C@H](C)[C@H](CN(C)C(=O)Cc1ccncc1)O2,-3,0,3,4,nt
COc1ccc(-c2noc(CN(C(=O)c3ccc4c(c3)OCO4)C(C)C)n2)cc1,-1,4,6,2,-2
CCCc1c(C)nc(N2CCN(c3ccc(F)cc3)CC2)[nH]c1=O,-1,21*,3,1,-2
O=S(=O)(Cc1ccccc1)N1CCCCN2[C@H](C1)[C@H](c1ccc(-c3ccc(F)cc3)cc1)[C@@H]2CO,-1,13,6,?,nt
